# Bioassay records from PubChem BioAssay.
# GRIN3A LBD mod = binders of NR3A ligand-binding domain, primary screen, biophysical, differential scanning fluorimetry, uHTS; Glutamate receptor ionotropic, NMDA 3A (GRIN3A) ligand-binding domain; NR3A LBD differential scanning fluorimetry, Tm shift; 0% = protein alone, 100% = glycine-bound protein; Tm shift relative to glycine control, % at 25 µM; 340,000 compounds, 2.5% hits;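 active = melting temperature shift of at least 10% of the positive control shift, at one fixed dose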
# HCV NS3 hel inh = inhibitors of HCV NS3 helicase, primary screen, biochemical, Cy5 molecular beacon fluorescence | Hepatitis C virus NS3 helicase | inhibition, % at 10.9 µM | 290,000 compounds, 0.56% hits | NS3 helicase DNA unwinding;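 active = inhibition above the mean of all tested compounds plus 3 SD, set per campaign, cut at about 35% in these data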;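 also: 0% = DMSO wells and 100% = thioflavine S control wells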
#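 Test system: hepatitis C virus NS3 helicase domain fragment enzyme. Also added: annealed dual-labelled DNA beacon duplex, ATP-started. Timing: 60 min unwinding reaction at 25 °C after ATP addition. Technique: Cy5 fluorescence. Measure: % inhibition of unwinding.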
# EBNA-1 inh = EBNA-1 DNA-binding inhibitors, primary screen, biochemical, fluorescence polarization | 300,000 compounds, 0.34% hits | inhibition, % at 14.8 µM; in the data active = inhibition above about 28%
# FID counter = compounds displacing fluorescent DNA intercalator, primary screen, artefact control for HCV NS3 helicase inhibitor project, biochemical, FID fluorescence; DNA fluorescent intercalator displacement; inhibition, % at 7.9 µM; 290,000 compounds, 0.17% hits; AID 1845, 2009; in the data active = inhibition above about 37%;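 also: 0% = vehicle and 100% = reference compound; higher means more ethidium bromide displaced from hairpin DNA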
# FGF22 binding = binders of human FGF22 protein, primary screen, FGF22 synaptogenesis inhibitor project, biophysical, thermal shift, single point; Fibroblast growth factor 22 (Homo sapiens), Q9HCT0; recombinant FGF22 thermal shift, SYPRO orange fluorescence; percent of sucrose octasulfate shift, DMSO zero; activity (Tm shift, normalised), % at 9.99 µM; 340,000 compounds, 1.5% hits; AID 651658, 2012;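 active = mean Tm shift, scaled 0 neutral to 100 positive control, at about 1.3% or above, every replicate too, limit read from the data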
# Target sequence (Q9HCT0 whole entry, looked up): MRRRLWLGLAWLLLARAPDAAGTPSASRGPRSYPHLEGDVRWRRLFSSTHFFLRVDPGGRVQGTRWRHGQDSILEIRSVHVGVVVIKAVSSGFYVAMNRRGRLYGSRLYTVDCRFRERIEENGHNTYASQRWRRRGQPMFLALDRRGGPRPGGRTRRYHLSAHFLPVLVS
# ZTA counter = ZTA (EBV) inhibition in EBNA-1 counter-screen. inhibition, % at 11 µM. P03206. ZTA-DNA binding, fluorescence polarization. AID 2234. 320,000 compounds, 0.15% hits; in the data active = inhibition above about 33%
# Target sequence (P03206 whole entry, looked up): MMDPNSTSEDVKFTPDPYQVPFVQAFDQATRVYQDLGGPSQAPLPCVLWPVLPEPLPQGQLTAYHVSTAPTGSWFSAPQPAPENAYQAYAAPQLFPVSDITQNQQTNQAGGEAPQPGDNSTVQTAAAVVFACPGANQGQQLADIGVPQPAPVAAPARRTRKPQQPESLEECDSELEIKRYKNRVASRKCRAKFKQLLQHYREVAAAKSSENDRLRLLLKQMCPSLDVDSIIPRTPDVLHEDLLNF
# An asterisk follows results filed as active; . = no result given. Rows were chosen to be rich in hits. Some 3.6% of all compounds tested hit in one or more screens of this group.
SMILES,GRIN3A LBD mod,HCV NS3 hel inh,EBNA-1 inh,FID counter,FGF22 binding,ZTA counter
O=C(Nc1ccc2c(c1)OCCO2)c1c(Cl)cccc1Cl,.,.,.,.,1,.
O=C(COc1ccc(S(=O)(=O)N2CCOCC2)cc1)Nc1cccc([N+](=O)[O-])c1,19*,9,7,-2,1,-3
CCCNC(=O)N1[C@@H]2Cn3c(ccc(-c4cccc(OC)c4)c3=O)[C@H]1[C@@H](C(=O)NCC)[C@@H]2CO,.,.,.,.,0,.
COc1ccc(C2CC(c3ccccc3)=NN2C(=S)Nc2ccccc2)cc1 (stereo unspecified),-1,1,3,2,0,-4
O=C(N/N=C/c1c(Cl)[nH]c2ccccc12)c1ccc2c(c1)OCCO2,18*,-4,12,-9,0,5
C[C@H](CO)N1C[C@H](C)[C@H](CN(C)C(=O)Nc2ccc3c(c2)OCO3)Oc2ccc(NC(=O)Cc3cn(C)c4ccccc34)cc2CC1=O,.,.,.,.,0,.
O=C(C[C@H]1C[C@@H]2c3cc(NS(=O)(=O)c4ccc(F)cc4)ccc3O[C@@H]2[C@@H](CO)O1)N1CCCCC1,.,.,.,.,0,.
O=C(Cc1ccc(Cl)cc1)Nc1ccc(-c2nnc(-c3ccco3)o2)cc1,13*,-1,23,-6,.,8
Cc1ccc(S(=O)(=O)N(C)C[C@@H]2Oc3ccc(NS(=O)(=O)c4cccs4)cc3C(=O)N([C@H](C)CO)C[C@H]2C)cc1,.,.,.,.,0,.
CCOC(=O)c1c(NC(=O)/C=C\C(=O)O)sc(C)c1-c1ccccc1,1,34,8,-32,43,21
O=C(NC(Cc1c[nH]c2ccccc12)C(=O)O)c1ccc(F)cc1 (stereo unspecified),2,5,6,7,43,-11
CCOC(=O)c1sc2nc3c(SCC(=O)O)cc(C(=O)c4ccccc4O)cn3c(=O)c2c1C,2,23,8,-2,0,-7
CC(=O)Nc1ccc(S(=O)(=O)N2CN(c3ccc(C)cc3)c3nc4ccccc4nc32)cc1,16*,-12,2,-4,0,4
CO[C@@H]1CN(C)C(=O)c2cc(NC(=O)C3CC3)ccc2OC[C@@H](C)N(C(=O)CN2CCOCC2)C[C@H]1C,.,.,.,.,0,.
CCC(=O)c1ccc(OCc2ccc(C(=O)OC)cc2)cc1,-16,-10,-3,-8,44*,6
CC(C)c1ccc(C(=O)NCCCN2CCOCC2)cc1,-1,-3,-8,7,0,-6
Cc1ccc(S(=O)(=O)N(C)C[C@@H]2Oc3c(NC(=O)c4nc5ccccc5s4)cccc3C(=O)N([C@H](C)CO)C[C@H]2C)cc1,.,.,.,.,0,.
NS(=O)(=O)c1ccc(NC(=S)NCCc2ccccc2)cc1,12*,-1,-22,-1,2.2*,0
O=C(O)[C@H](Cc1ccccc1)N1C(=O)c2c(Cl)c(Cl)c(Cl)c(Cl)c2C1=O,0,-16,5,8,5.8*,-10
CCC(=O)N1C[C@@H](C)[C@H](OC)CN(C)C(=O)c2cc(NC(=O)Nc3ccc(Cl)cc3)ccc2OC[C@@H]1C,.,.,.,.,1,.
O=C(Nc1ccc(-c2nc3cc(NC(=O)c4cccs4)ccc3o2)cc1)c1cccs1,57*,-7,7,-3,.,10
O=C(CSc1nnc2ccccn12)Nc1ccccc1C(=O)O,0,-10,-1,-12,.,1
COc1ccc(CNC(=O)CN(CCC(C)C)S(=O)(=O)c2ccc3c(c2)OCCO3)cc1,154*,-36,8,-28,0,-1
Oc1ccc(Br)cc1/C=N/n1c(-c2ccccc2)n[nH]c1=S,2,27,0,-11,0,4
O=C(Nc1ccc(N2CCOCC2)cc1N1CCOCC1)c1ccc([N+](=O)[O-])cc1,2,1,-7,-1,.,-3
SMILES,GRIN3A LBD mod,HCV NS3 hel inh,EBNA-1 inh,FID counter,FGF22 binding,ZTA counter
CCOc1cc(CNCc2ccccc2)ccc1OCc1ccc(Cl)cc1,-6,-76,-7,46*,0,-12
CCCCCCc1cc2cc(S(=O)(=O)c3ccc(F)c(Cl)c3)c(=O)oc2cc1O,33*,10,4,-5,.,3
Cc1noc(C)c1S(=O)(=O)Nc1ccc2c(c1)C(=O)N([C@H](C)CO)C[C@@H](C)[C@@H](CN(C)S(=O)(=O)c1cccs1)O2,.,.,.,.,0,.
COCC(=O)N(C)C[C@@H]1Oc2ncc(C3=CCCC3)cc2C(=O)N([C@H](C)CO)C[C@H]1C,.,.,.,.,0,.
CN(Cc1cc(=O)n2ccsc2n1)c1ccccc1,0,0,3,9,44*,-1
CC(C)NC(=O)Nc1cccc2c1O[C@@H](CN(C)Cc1ccncc1)[C@@H](C)CN([C@H](C)CO)C2=O,.,.,.,.,0,.
COc1cc2ccccc2cc1C(=O)N/N=C/c1ccc2c(c1)OCO2,12*,13,.,-41,1,.
N#CCc1ccc(NC(=O)Nc2cccc3ccccc23)cc1,21*,-15,17,-5,.,-8
CC1CCCC(NC(=O)COC(=O)C2=COCCO2)C1C (stereo unspecified),.,.,.,.,44*,.
COc1ccccc1Nc1nc(C)c(C(=O)Nc2ccccc2)s1,25*,-10,9,-7,.,4
CN(C)CCCOc1ccc(-c2cccc3nncn23)cn1,.,.,.,.,43*,.
COc1ccc(S(=O)(=O)N(C)C[C@H]2OCCCC[C@@H](C)Oc3ccc(NC(=O)Nc4c(C)noc4C)cc3C(=O)N([C@H](C)CO)C[C@@H]2C)cc1,.,.,.,.,0,.
CCCNC(=O)C[C@H]1C[C@@H]2c3cc(NC(=O)CC4CC4)ccc3O[C@@H]2[C@@H](CO)O1,.,.,.,.,0,.
C[C@@H]1CCCCO[C@H](CN(C)Cc2ccc(C(F)(F)F)cc2)[C@@H](C)CN([C@@H](C)CO)C(=O)c2cc(NS(=O)(=O)c3ccc(F)cc3)ccc2O1,.,.,.,.,-1,.
Cn1c(=O)c2nc3ccccc3nc2n(C)c1=O,-2,3,-8,2,43*,8
C[C@@H]1CN([C@@H](C)CO)C(=O)Cc2cc(N(C)C)ccc2O[C@H]1CN(C)CC1CC1,.,.,.,.,-1,.
Cc1cc(CN(C)C(=O)c2ccc(OC3CCN(Cc4ccccn4)CC3)cc2)on1,4,9,-7,-7,0,-8
O=C(NCC1CCCO1)c1ccc(NS(=O)(=O)c2ccccc2)cc1 (stereo unspecified),-1,-7,-15,-3,45*,-5
COc1ccccc1C(=O)Nc1ccc(Br)c2cccnc12,21*,-5,1,-4,0,3
COc1ccc(CCNC(=O)CSc2nnc(Cn3c(=O)sc4ccccc43)n2C)cc1OC,11*,-4,0,-13,0,12
COc1ccc(CNc2ncnc(N)n2)cc1,0,2,1,-5,.,-6
Cc1cc(-c2ccccc2)nc(SC(C(=O)O)c2ccccc2)n1 (stereo unspecified),-2,12,-6,-29,43*,3
